# Test results: ChEMBL document CHEMBL1127545, “Synthesis, oral bioavailability determination, and in vitro evaluation of prodrugs of the antiviral agent 9-[2-(phosphonomethoxy)ethyl]adenine (PMEA)” (J Med Chem, 1994)
# What was measured:
# [1] = Bioavailability in rat of PMEA prodrug; assay type: ADME, organism-based; settings: in vivo
# Summary of the method: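 Male rats fasted 12-18 h, three per route. Reference: parent phosphonate iv bolus 30 mg/kg in normal saline via tail vein. Oral: parent at 30 mg/kg in 5% DMSO/water by gastric intubation; prodrugs as 5% DMSO/water solutions at 24-43 mg/kg PMEA equivalents. Urine collected 0-24 and 24-48 h in metabolism cages. PMEA measured by reversed-phase HPLC with fluorometric detection. Bioavailability = dose-normalized 0-48 h urinary PMEA, oral vs iv.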
# [2] = test system: Vero; experiment: Concentration that reduced plaque formation by 50% was measured in HSV-2 infected vero cells in vitro; assay type: functional, cell-based; settings: Chlorocebus sabaeus
# Summary of the method: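 Plaque reduction assay against HSV-2 strain G in infected Vero cells. IC50 taken as the concentration giving 50% reduction in plaque formation.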
# [3] = Oral bioavailability of compound in rat; assay type: ADME, organism-based; settings: in vivo, read-out: Bioavailabiility
# Summary of the method: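 Fasted (12-18 h) male rats, three per route. Prodrugs were given by gastric intubation in 5% DMSO/water at 24-43 mg/kg PMEA equivalents. The reference was PMEA 30 mg/kg as an iv tail-vein bolus in saline. Urine was collected 0-24 and 24-48 h in metabolism cages and PMEA quantified by reversed-phase HPLC with fluorometric detection. Bioavailability is dose-normalized 0-48 h urinary PMEA, oral versus iv.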
# [4] = Oral bioavailability of compound in monkey; assay type: ADME, organism-based; settings: simiiformes, in vivo, read-out: Bioavailabiility
smiles,measurement,setting,value
CC1(C)CNP(=O)(COCCn2cnc3c(N)ncnc32)NC1,F,[1],5.8%
CCN(CC)P(=O)(COCCn1cnc2c(N)ncnc21)N(CC)CC,F,[1],7.2%
Nc1ncnc2c1ncn2CCOCP(=O)(O)OCC(Cl)(Cl)Cl,F,[1],2.5%
CC(C)OP(=O)(COCCn1cnc2c(N)ncnc21)OC(C)C,F,[1],44.4%
CC(C)OP(=O)(O)COCCn1cnc2c(N)ncnc21,F,[1],5%
COP(=O)(O)COCCn1cnc2c(N)ncnc21,F,[1],1.4%
CC(C)(CN)CNP(=O)(O)COCCn1cnc2c(N)ncnc21,F,[1],10.6%
CC(C)(CO)COP(=O)(O)COCCn1cnc2c(N)ncnc21,F,[1],0%
CCN(CC)C(=O)COP(=O)(COCCn1cnc2c(N)ncnc21)OCOC(=O)C(C)(C)C (stereo not given),F,[1],2.2%
CCC(=O)OCOP(=O)(COCCn1cnc2c(N)ncnc21)OCOC(=O)CC,IC50,[2],0.4 µM
CC(C)CCOP(=O)(COCCn1cnc2c(N)ncnc21)OCCC(C)C,F,[1],0.5%
CC(C)COP(=O)(COCCn1cnc2c(N)ncnc21)OCC(C)C,F,[1],0%
CC(C)C(=O)OCOP(=O)(COCCn1cnc2c(N)ncnc21)OCOC(=O)C(C)C,IC50,[2],< 0.2 µM
Nc1ncnc2c1ncn2CCOCP(=O)(Oc1ccccc1)Oc1ccccc1,F,[1],11.1%
same,IC50,[2],77 µM
CCOP(=O)(COCCn1cnc2c(N)ncnc21)OCOC(=O)C(C)(C)C (stereo not given),F,[1],34.9%
CC(=O)OCC(=O)COC(C)=O,F,[1],5.8%
Nc1ncnc2c1ncn2CCOCP(=O)(OCC(Cl)(Cl)Cl)OCC(Cl)(Cl)Cl,F,[1],10.6%
CC(C)(C)C(=O)OCOP(=O)(O)COCCn1cnc2c(N)ncnc21,F,[1],6.5%
same,IC50,[2],22 µM
CC1(C)COP(=O)(COCCn2cnc3c(N)ncnc32)OC1,F,[1],0%
Nc1ncnc2c1ncn2CCOCP1(=O)OCCCO1,F,[1],0.7%
CCN(CC)C(=O)COP(=O)(O)COCCn1cnc2c(N)ncnc21,F,[1],3.5%
Nc1ncnc2c1ncn2CCOCP(=O)(O)OCc1ccc([N+](=O)[O-])cc1,F,[1],1.9%
CCOP(=O)(O)COCCn1cnc2c(N)ncnc21,F,[1],0%
same,IC50,[2],> 300 µM
Nc1ncnc2c1ncn2CCOCP(=O)(OCc1ccc([N+](=O)[O-])cc1)OCc1ccc([N+](=O)[O-])cc1,F,[1],1.7%
CCCCCCCCOP(=O)(O)COCCn1cnc2c(N)ncnc21,F,[1],0.8%
Nc1ncnc2c1ncn2CCOCP(=O)(O)OCC(F)(F)CO,F,[1],3.5%
CCOP(=O)(COCCn1cnc2c(N)ncnc21)OCC,F,[1],42%
same,IC50,[2],> 300 µM
Nc1ncnc2c1ncn2CCOCP(=O)(O)Oc1ccccc1,F,[1],14%
same,IC50,[2],95 µM
COP(=O)(COCCn1cnc2c(N)ncnc21)OC,F,[1],0%
CC(C)(C)C(=O)OCOP(=O)(COCCn1cnc2c(N)ncnc21)OCOC(=O)C(C)(C)C [ADEFOVIR DIPIVOXIL],F,[1],17.3%
same,IC50,[2],0.6 µM
Nc1ncnc2c1ncn2CCOCP(=O)(O)O [ADEFOVIR],bioavailability,[3],11%
same,bioavailability,[4],< 1%
same,F,[1],7.8%
same,IC50,[2],119 µM
